Calls of active or inactive are those of the source. The rule behind the calls is not given here.
Assay: Antioxidant activity assessed as ABTS radical scavenging activity after 15 mins by TEAC assay
Type: functional
Method in brief: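 ABTS (7 mM in water) oxidized with potassium persulfate (2.45 mM final), kept dark at room temperature 16 h, diluted with water to A734 0.700 ± 0.003. Sample added to diluted ABTS•+ (0–20 µM final); A734 decrease read after 15 min. Triplicate, with solvent blanks. Percent inhibition plotted against concentration alongside Trolox standard; TEAC = Trolox concentration matching antioxidant potential of 1 mM sample.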

SMILES | Activity
Cc1c(O[C@@H]2O[C@H](CO)[C@@H](O)[C@H](O)[C@H]2O)c(CO)c(O[C@@H]2O[C@H](CO)[C@@H](O)[C@H](O)[C@H]2O)c2c1O[C@H](c1ccc(O)cc1)C[C@H]2O | 1.17 mM
COCc1c(O)c(C)c2c3c1O[C@@H]1O[C@H](CO)[C@@H](O)[C@H](O)[C@H]1O[C@@H]3C[C@@H](c1ccc(O)cc1)O2 | 1.51 mM
Cc1c(O)c(C)c2c3c1O[C@@H]1O[C@H](CO)[C@@H](O)[C@H](O)[C@H]1O[C@@H]3C[C@@H](c1ccc(O)cc1)O2 | 1.32 mM
O=c1c(O)c(-c2ccc(O)c(O)c2)oc2cc(O)cc(O)c12 | 3.74 mM
O=c1c(O[C@@H]2O[C@H](CO)[C@@H](O)[C@H](O)[C@H]2O)c(-c2ccc(O)cc2)oc2cc(O)cc(O)c12 | 1.46 mM
COc1ccc([C@@H]2C[C@@H](O)c3c(O[C@@H]4O[C@H](CO)[C@@H](O)[C@H](O)[C@H]4O)c(C)c(O[C@@H]4O[C@H](CO)[C@@H](O)[C@H](O)[C@H]4O)c(C)c3O2)cc1 | inactive
COc1ccc([C@@H]2C[C@H]3O[C@H]4[C@H](Oc5c(C)c(O[C@@H]6O[C@H](CO)[C@@H](O)[C@H](O)[C@H]6O)c(C)c(c53)O2)O[C@H](CO)[C@@H](O)[C@@H]4O)cc1 | inactive
O=c1c(O[C@@H]2O[C@H](CO)[C@@H](O)[C@H](O)[C@H]2O)c(-c2ccc(O)c(O)c2)oc2cc(O)cc(O)c12 | 1.91 mM
COc1ccc([C@@H]2C[C@@H]3O[C@H]4[C@H](Oc5c(C)c(O)c(C)c(c53)O2)O[C@H](CO)[C@@H](O)[C@@H]4O)cc1 | 1.1 mM
COCc1c(O)c(C)c2c3c1O[C@@H]1O[C@H](CO)[C@@H](O)[C@H](O)[C@H]1O[C@@H]3C[C@@H](c1ccc(OC)cc1)O2 | 1.03 mM
COc1ccc([C@@H]2C[C@H]3O[C@H]4[C@H](Oc5c(C)c(O)c(C)c(c53)O2)O[C@H](CO)[C@@H](O)[C@@H]4O)cc1 | 1.36 mM
COc1ccc([C@@H]2C[C@@H](O)c3c(c(C)c(O[C@@H]4O[C@H](CO)[C@@H](O)[C@H](O)[C@H]4O)c(CO)c3O[C@@H]3O[C@H](CO)[C@@H](O)[C@H](O)[C@H]3O)O2)cc1 | inactive
Cc1c(O)c(C)c2c3c1O[C@@H]1O[C@H](CO)[C@@H](O)[C@H](O)[C@H]1O[C@H]3C[C@@H](c1ccc(O)cc1)O2 | 1.44 mM

— ChEMBL document CHEMBL1141320, “Antioxidant flavonoid glycosides from aerial parts of the fern Abacopteris penangiana” (J Nat Prod, 2007)
